Reference: paper PMC4593394 (ACS chemical biology, 2015)

What was measured:
[1] = system: XBP1s in HEK293 cells; assay: Unfolded protein response: XBP1 splicing, Western blot; assay type: cell-based; settings: anti-XBP1 Western blot
How it was run: (§1)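 HEK293 cells were treated with compound in DMEM/10% FBS for 24 h and lysed in SDS sample buffer with sonication. Lysates were run on 4–20% gradient SDS-PAGE and transferred to nitrocellulose, blocked 1 h in 5% milk, then probed with 1:1000 anti-ubiquitin, anti-XBP1s (spliced […] band) or anti-LC3 I/II (LC3-II lowest band). Secondaries were used at 1:3000 with chemiluminescent detection; lamin A or GAPDH served as loading controls.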

[2] = biological target: GroEL (Escherichia coli, UniProt P0A6F5); assay: biochemical; set-up: species or system E. coli
GroEL, sequence (P0A6F5 2-548): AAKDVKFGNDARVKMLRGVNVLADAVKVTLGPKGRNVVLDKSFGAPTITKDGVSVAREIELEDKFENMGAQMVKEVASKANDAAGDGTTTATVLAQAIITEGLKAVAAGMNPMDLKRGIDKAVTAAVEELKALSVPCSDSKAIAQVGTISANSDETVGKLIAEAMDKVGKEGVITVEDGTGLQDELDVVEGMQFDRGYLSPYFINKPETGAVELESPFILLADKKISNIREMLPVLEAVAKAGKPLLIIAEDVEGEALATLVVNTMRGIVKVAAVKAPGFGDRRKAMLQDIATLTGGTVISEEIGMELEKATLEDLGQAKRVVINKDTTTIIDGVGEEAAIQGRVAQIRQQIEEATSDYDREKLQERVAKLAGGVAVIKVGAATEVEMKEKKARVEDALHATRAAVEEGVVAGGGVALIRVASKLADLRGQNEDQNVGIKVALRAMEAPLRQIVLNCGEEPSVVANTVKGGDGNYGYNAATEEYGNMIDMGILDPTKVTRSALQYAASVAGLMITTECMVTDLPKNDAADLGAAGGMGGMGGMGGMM

[3] = biological target: wild-type p97 (wt-p97) (Homo sapiens, UniProt P55072); assay: Analysis of covalent reactivity: p97 ATPase activity after dialysis; assay type: biochemical; settings: 1 μM compound, 1 μM p97, 2 mM ATP
wild-type p97 (wt-p97), sequence (P55072 whole entry): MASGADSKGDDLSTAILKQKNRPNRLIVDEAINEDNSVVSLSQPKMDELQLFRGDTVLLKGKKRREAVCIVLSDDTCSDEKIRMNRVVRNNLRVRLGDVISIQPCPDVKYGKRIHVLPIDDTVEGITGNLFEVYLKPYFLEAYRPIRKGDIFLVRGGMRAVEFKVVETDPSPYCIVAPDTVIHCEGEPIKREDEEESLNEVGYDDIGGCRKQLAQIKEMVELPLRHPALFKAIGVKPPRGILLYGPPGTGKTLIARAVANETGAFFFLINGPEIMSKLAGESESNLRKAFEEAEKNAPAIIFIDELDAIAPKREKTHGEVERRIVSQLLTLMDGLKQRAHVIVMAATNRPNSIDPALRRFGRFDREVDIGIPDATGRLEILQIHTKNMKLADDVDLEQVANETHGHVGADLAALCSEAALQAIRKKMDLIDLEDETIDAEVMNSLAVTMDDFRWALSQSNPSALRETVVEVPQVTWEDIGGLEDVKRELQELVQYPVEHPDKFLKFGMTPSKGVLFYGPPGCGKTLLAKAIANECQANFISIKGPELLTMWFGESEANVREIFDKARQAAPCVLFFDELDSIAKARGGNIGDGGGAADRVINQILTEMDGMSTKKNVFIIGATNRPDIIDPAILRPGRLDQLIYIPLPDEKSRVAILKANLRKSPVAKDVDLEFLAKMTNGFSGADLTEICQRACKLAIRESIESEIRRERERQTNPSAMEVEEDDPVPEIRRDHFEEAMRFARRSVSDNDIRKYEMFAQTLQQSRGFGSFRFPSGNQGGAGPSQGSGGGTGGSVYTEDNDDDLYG
How it was run: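 His-tagged wild-type p97 (pET14b, E. coli BL21(DE3), Talon-purified; 1 μM) was incubated with 1 μM compound in Tris/KCl/MgCl2/DTT buffer pH 7.4 at 4 °C 12 h, 21 °C 6 h or 37 °C 2 h; 1% DMSO served as control. The mixture was dialysed against buffer exchanged three times at 2-h intervals.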

[4] = biological target: 20S proteasome (Homo sapiens, UniProt P20618+P28074); assay: 20S proteasome chymotrypsin-like activity; assay type: biochemical; settings: 1.2 nM 20S proteasome, Suc-LLVY-AMC
How it was run: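 Kit-supplied 20S proteasome (1.2 nM final) was preincubated with test compound (eight-point, 3-fold serial dilutions) in kit reaction buffer at 37 °C for 10 min. Then 50 μM Suc-LLVY-AMC was added, followed by 1 h at 37 °C. AMC fluorescence was read at ex 380/em 440 nm. IC50 was taken from a semi-log plot of relative fluorescence versus concentration.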

[5] = biological target: N-ethylmaleimide sensitive factor (NSF) (Cricetulus griseus, UniProt P18708); assay: NSF ATPase assay; assay type: biochemical, Chinese hamster (Cricetulus griseus)
N-ethylmaleimide sensitive factor (NSF), sequence (P18708 whole entry): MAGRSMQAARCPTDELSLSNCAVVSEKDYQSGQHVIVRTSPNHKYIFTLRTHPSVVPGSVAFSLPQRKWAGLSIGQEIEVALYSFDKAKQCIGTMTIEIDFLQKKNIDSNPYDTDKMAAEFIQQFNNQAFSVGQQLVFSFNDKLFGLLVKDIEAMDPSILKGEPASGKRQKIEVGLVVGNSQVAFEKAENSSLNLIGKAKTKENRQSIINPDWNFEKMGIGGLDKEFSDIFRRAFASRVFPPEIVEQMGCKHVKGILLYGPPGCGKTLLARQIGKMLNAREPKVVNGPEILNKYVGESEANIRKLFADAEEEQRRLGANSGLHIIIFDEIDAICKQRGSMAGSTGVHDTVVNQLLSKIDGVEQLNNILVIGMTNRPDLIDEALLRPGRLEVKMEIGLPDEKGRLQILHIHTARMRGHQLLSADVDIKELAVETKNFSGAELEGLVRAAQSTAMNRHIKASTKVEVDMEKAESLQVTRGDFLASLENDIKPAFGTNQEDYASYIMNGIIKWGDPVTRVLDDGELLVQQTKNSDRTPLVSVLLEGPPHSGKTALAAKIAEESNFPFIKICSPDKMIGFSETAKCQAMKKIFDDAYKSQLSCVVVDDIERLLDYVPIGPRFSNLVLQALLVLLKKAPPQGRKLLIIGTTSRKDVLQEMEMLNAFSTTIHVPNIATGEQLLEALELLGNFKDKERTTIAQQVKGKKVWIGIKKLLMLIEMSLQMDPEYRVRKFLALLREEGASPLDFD
How it was run: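 Chinese hamster NSF was expressed in E. coli Rosetta 2(DE3), purified by Talon then Superdex 200, and used at 200 nM in 50 mM Tris pH 7.4, 150 mM KCl, 10 mM MgCl2, 1 mM DTT. Compound (0.0004–100 μM in DMSO) was preincubated 10 min at 21 °C, then 100 μM ATP was added. IC50 was fitted from % inhibition on a semi-log plot.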

[6] = biological target: p97–Cys0 (Homo sapiens, UniProt P55072, C105V/C174V/C184V/C209A/C415V/C522A/C535V/C572V/C691V/C695V/C69V/C77V); assay: ATPase assay, cysteine-less p97 variant; assay type: biochemical
p97–Cys0, sequence (P55072 whole entry C69V/C77V/C105V/C174V/C184V/C209A/C415V/C522A/C535V/C572V/C691V/C695V): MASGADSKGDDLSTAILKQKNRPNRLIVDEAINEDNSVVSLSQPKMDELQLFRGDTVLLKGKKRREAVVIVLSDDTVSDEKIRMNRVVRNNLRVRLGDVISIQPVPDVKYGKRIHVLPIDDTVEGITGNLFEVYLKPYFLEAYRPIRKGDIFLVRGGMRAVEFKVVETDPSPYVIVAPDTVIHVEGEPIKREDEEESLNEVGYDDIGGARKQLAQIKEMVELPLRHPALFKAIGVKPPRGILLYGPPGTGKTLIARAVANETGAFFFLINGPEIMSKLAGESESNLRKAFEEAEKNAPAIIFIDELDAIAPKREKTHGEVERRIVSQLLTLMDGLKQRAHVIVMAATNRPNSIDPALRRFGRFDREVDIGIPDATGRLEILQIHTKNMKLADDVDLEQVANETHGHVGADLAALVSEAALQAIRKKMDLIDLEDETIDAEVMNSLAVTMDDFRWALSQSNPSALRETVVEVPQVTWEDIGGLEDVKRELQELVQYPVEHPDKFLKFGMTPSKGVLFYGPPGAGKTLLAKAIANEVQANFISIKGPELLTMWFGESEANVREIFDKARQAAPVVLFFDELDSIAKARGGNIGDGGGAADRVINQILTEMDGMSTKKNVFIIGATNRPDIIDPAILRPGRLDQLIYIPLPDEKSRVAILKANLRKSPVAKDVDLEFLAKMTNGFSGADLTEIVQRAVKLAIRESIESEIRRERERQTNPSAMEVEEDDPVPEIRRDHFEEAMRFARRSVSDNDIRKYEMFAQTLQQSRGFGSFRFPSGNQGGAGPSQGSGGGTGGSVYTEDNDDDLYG
How it was run: (§2)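 His-tagged p97 variants were expressed from pET14b in E. coli BL21(DE3) and purified on Talon resin; C522A and C209A were also run on Superose 6. Enzyme (100 nM) was in 50 mM Tris pH 7.4, 150 mM KCl, 10 mM MgCl2, 1 mM DTT. Compound (0.0004–100 μM, 12 points, DMSO) was preincubated 10 min at 21 °C. 100 μM ATP was added at 21 °C. IC50 came from % inhibition versus log concentration.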

[7] = biological target: wt p97 (Homo sapiens, UniProt P55072); assay: p97 ATPase assay; assay type: biochemical
wt p97, sequence (P55072 whole entry): as the sequence (P55072 whole entry) above
How it was run: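 Test compound in DMSO (0.0004–100 μM) preincubated 10 min at 21 °C, then 100 μM ATP added at 21 °C. IC50 fitted from % inhibition versus log concentration. Screen: 100 μM pure compounds, EDTA positive control.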

[8] = system: actin (phalloidin), vimentin, and annexin II; assay: Immunofluorescence of structural proteins; assay type: cell-based; settings: HEK293 cells, 4 h, concentrations used in the cellular studies
[9] = biological target: p97–C522A (Homo sapiens, UniProt P55072, C522A); assay: ATPase assay, p97 C522A variant; assay type: biochemical
p97–C522A, sequence (P55072 whole entry C522A): as the sequence (P55072 whole entry) above, with C522A counted along it
How it was run: as §2

[10] = system: total ubiquitylated proteins in HEK293 cells; assay: Total ubiquitylation, Western blot; assay type: cell-based; settings: anti-ubiquitin antibody
How it was run: as §1

[11] = biological target: p97–C209A (Homo sapiens, UniProt P55072, C209A); assay: ATPase assay, p97 C209A variant; assay type: biochemical
p97–C209A, sequence (P55072 whole entry C209A): as the sequence (P55072 whole entry) above, with C209A counted along it
How it was run: as §2

[12] = system: Ub^G76VGFP in HEK293 cells; assay: Ub^G76VGFP reporter level, Western blot; assay type: cell-based; settings: anti-GFP Western blot
[13] = biological target: ClpX (Escherichia coli, UniProt P0A6H1); assay: ClpX ATPase assay; assay type: biochemical, bacterial
ClpX, sequence (P0A6H1 whole entry): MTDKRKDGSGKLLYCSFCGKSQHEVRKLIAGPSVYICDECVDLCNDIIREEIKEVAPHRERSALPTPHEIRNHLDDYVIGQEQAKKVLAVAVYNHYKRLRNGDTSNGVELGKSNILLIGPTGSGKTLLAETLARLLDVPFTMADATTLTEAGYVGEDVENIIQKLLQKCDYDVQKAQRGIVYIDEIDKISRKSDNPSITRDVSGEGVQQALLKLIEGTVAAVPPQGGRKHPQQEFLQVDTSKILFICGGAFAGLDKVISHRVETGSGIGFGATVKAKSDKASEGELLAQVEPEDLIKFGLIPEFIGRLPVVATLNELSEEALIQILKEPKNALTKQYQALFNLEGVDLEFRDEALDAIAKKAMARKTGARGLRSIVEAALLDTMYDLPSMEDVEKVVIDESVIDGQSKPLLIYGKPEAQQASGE

[14] = in vitro; settings: human
[15] = in vitro; settings: human; remark: listed apart in the source
[16] = in vitro; settings: human; remark: listed apart in the source
[17] = in vitro; settings: human; remark: listed apart in the source
[18] = in vitro; settings: human; remark: listed apart in the source
[19] = in vitro; settings: human; remark: listed apart in the source

CC1=C(CO)C(=O)O[C@@H]([C@@H](C)[C@H]2CC[C@H]3[C@@H]4C[C@H]5O[C@]56[C@@H](O)C=CC(=O)[C@]6(C)[C@H]4CC[C@]23C)C1 [Compound 1, withaferin A]
increase in XBP1s [1]: did show an increase
IC50 [2]: > 200 µM
inhibition of p97 ATPase remaining after extensive dialysis [3]: slight inhibition remained
inhibition of the 20S proteasome [4]: inhibit
IC50 [5]: > 200 µM
IC50 [6]: > 200 µM
IC50 [7]: 44 ± 0.21 µM
inhibition of p97 in initial screen ([7]; 100 μM for pure compounds, 384-well plate): moderate inhibition
effect of ATP concentration on the IC50 value ([7]; varied ATP concentration): distinct shift in the IC50 value
effects on structural proteins [8]: did not see effects
IC50 [9]: > 200 µM
total ubiquitylation [10]: increased
IC50 [11]: 24.9 ± 1.91 µM
level of Ub^G76VGFP reporter [12]: dose-dependent, higher levels of reporter
IC50 [13]: > 200 µM

CC1=C(CO)C(=O)O[C@@H]([C@@H](C)[C@H]2CC[C@H]3[C@@H]4C[C@H]5O[C@]56[C@@H](O)[C@@H](O)CC(=O)[C@]6(C)[C@H]4CC[C@]23C)C1 [Compound 14, viscosalactone B]
IC50 at 48 h [14]: > 100 µM
IC50 at 48 h [15]: > 100 µM
IC50 [2]: > 200 µM
IC50 [5]: > 200 µM
IC50 [6]: > 200 µM
IC50 [7]: > 200 µM
IC50 [9]: > 200 µM
IC50 at 48 h [16]: > 100 µM
IC50 at 48 h [17]: > 100 µM
IC50 [11]: > 200 µM
IC50 at 48 h [18]: > 100 µM
IC50 [13]: > 200 µM
IC50 at 48 h [19]: > 100 µM
